# Activity calls are given as the source filed them. No cut-off for these calls is given here.
# How the values were obtained:
# [1] = system: Plasmodium falciparum; experiment: Antiplasmodial activity against Plasmodium falciparum 3D7 infected in human erythrocytes engrafted in NOD-SCID IL-2Rgamma null mouse assessed as reduction in blood parasitemia administered as single dose via oral gavage […] by flow cytometry; assay type: functional; conditions: 3D7, po
# Method in brief: (§1)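 SCID mice engrafted with human erythrocytes, infected with P. falciparum 3D7; single oral dose of 1, 3, 10 or 30 mg·kg-1 given day 3 after infection. Parasitemia measured by flow cytometry, lower limit of quantification 0.01; vehicle group n=3; chloroquine positive control. ED90 and AUC_ED90 are taken as the reduction at day 7 after infection versus vehicle-treated mice.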
# [2] = Dissociation constant, pKa of the compound at pH 1.5; assay type: physicochemical
# [3] = Fraction unbound in human plasma at 1000 ng/mL by LC-MS analysis; assay type: ADME, cell-free
# [4] = system: Plasmodium falciparum; experiment: Antiplasmodial activity against Plasmodium falciparum NF54 infected in human erythrocytes after 72 hrs by [3H]-hypoxanthine incorporation assay; assay type: functional, organism-based
# [5] = system: Plasmodium falciparum; experiment: Antiplasmodial activity against Plasmodium falciparum K1 infected in human erythrocytes after 72 hrs by [3H]-hypoxanthine incorporation assay; assay type: functional, organism-based
# [6] = system: Plasmodium falciparum; experiment: Antiplasmodial activity against Plasmodium falciparum 7G8 infected in human erythrocytes after 72 hrs by [3H]-hypoxanthine incorporation assay; assay type: functional, organism-based
# [7] = system: Plasmodium falciparum; experiment: Antiplasmodial activity against Plasmodium falciparum V1/S infected in human erythrocytes after 72 hrs by [3H]-hypoxanthine incorporation assay; assay type: functional, organism-based
# [8] = Ratio of EC50 for Plasmodium falciparum Dd2 infected in human erythrocytes to EC50 for Plasmodium falciparum NF54 infected in human erythrocytes; assay type: functional
# [9] = Oral bioavailability in CD1 mouse at 0.5 mg/kg measured for 14 days; assay type: ADME, organism-based; conditions: in vivo
# Method in brief: (§2)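 Single po administration, mouse dose 0.5 mg·kg-1; plasma concentrations followed to obtain Cmax time and half-life. Bioavailability derived against single iv dosing.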
# [10] = Kinetic solubility of the compound in PBS at pH 7.4 after 24 hrs by HPLC analysis; assay type: physicochemical; conditions: read-out: Kinetic_solubility
# [11] = Half life in rat at 0.5 mg/kg, po measured for 14 days; assay type: ADME, organism-based; conditions: in vivo
# [12] = Kinetic solubility of the compound in FaSSIF at pH 6.5 after 24 hrs by HPLC analysis; assay type: physicochemical; conditions: read-out: Kinetic_solubility
# [13] = system: Plasmodium falciparum; experiment: Antiplasmodial activity against Plasmodium falciparum TM90C2B infected in human erythrocytes after 72 hrs by [3H]-hypoxanthine incorporation assay; assay type: functional, organism-based
# [14] = Intrinsic clearance in monkey microsomes assessed per mg protein; assay type: ADME, Macaca mulatta, Microsome; conditions: rhesus monkey
# [15] = system: Plasmodium falciparum; experiment: Antiplasmodial activity against Plasmodium falciparum HB3 infected in human erythrocytes after 72 hrs by [3H]-hypoxanthine incorporation assay; assay type: functional, organism-based
# [16] = Clearance in CD1 mouse at 0.2 mg/kg, iv measured for 14 days; assay type: ADME, organism-based; conditions: in vivo
# Method in brief: (§3)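 Single iv administration, mouse dose 0.2 mg·kg-1. CL reported in L/h/kg and as % liver blood flow; Vss in L/kg.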
# [17] = Octanol-phosphate buffer partition co-efficient, log D of the compound at pH 7.4 after 1 hr by HPLC analysis; assay type: physicochemical
# [18] = Lipophilicity, log P of the compound; assay type: physicochemical; conditions: octanol/water
# [19] = Ratio of drug uptake in human blood to plasma; assay type: ADME; conditions: blood and plasma
# [20] = Oral bioavailability in rat at 0.5 mg/kg measured for 14 days; assay type: ADME, organism-based; conditions: in vivo
# [21] = Efflux ratio of apparent permeability from basolateral to apical side over apical to basolateral side in human Caco2 cells at 20 uM after 4 hrs in presence of human plasma by LC-MS analysis; assay type: ADME, cell-based; conditions: Caco-2
# Method in brief: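 Caco-2 permeability was run with human plasma on both donor and acceptor sides to reduce non-specific binding. Apparent permeability (Papp, ×10^-6 cm/s) was corrected for the unbound concentration, and an efflux ratio was reported.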
# [22] = Ratio of EC50 for Plasmodium falciparum TM90C2B infected in human erythrocytes to EC50 for Plasmodium falciparum NF54 infected in human erythrocytes; assay type: functional
# [23] = Oral bioavailability in dog at 0.5 mg/kg measured for 14 days; assay type: ADME, organism-based, Canis lupus familiaris; conditions: in vivo
# [24] = Ratio of EC50 for Plasmodium falciparum 7G8 infected in human erythrocytes to EC50 for Plasmodium falciparum NF54 infected in human erythrocytes; assay type: functional
# [25] = Clearance in dog at 0.2 mg/kg, iv measured for 14 days; assay type: ADME, organism-based, Canis lupus familiaris; conditions: in vivo; method in brief: as §3
# [26] = Cmax in NOD-SCID IL-2Rgamma null mouse at 10 mg/kg measured up to 5 days; assay type: ADME, organism-based; design: dose 10 mg/kg; conditions: in vivo
# [27] = system: Plasmodium falciparum; experiment: Antiplasmodial activity against Plasmodium falciparum D6 infected in human erythrocytes after 72 hrs by [3H]-hypoxanthine incorporation assay; assay type: functional, organism-based
# [28] = Ratio of drug uptake in mouse blood to plasma; assay type: ADME; conditions: blood and plasma
# [29] = target: Voltage-gated inwardly rectifying potassium channel KCNH2 (Homo sapiens, UniProt Q12809); experiment: Inhibition of human ERG
# [30] = Ratio of EC50 for Plasmodium falciparum HB3 infected in human erythrocytes to EC50 for Plasmodium falciparum NF54 infected in human erythrocytes; assay type: functional
# [31] = Fraction unbound in mouse plasma at 1000 ng/mL by LC-MS analysis; assay type: ADME, cell-free
# [32] = system: Plasmodium falciparum; experiment: Antiplasmodial activity against Plasmodium falciparum Dd2 infected in human erythrocytes after 72 hrs by [3H]-hypoxanthine incorporation assay; assay type: functional, organism-based
# [33] = Stability in human hepatocytes assessed as parent compound remaining after 5 hrs; assay type: ADME, cell-based, Hepatocyte; conditions: read-out: Stability
# Method in brief: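 Human hepatocyte incubation extended to 5 h; parent remaining and metabolite formation assessed.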
# [34] = Ratio of EC50 for Plasmodium falciparum V1/S infected in human erythrocytes to EC50 for Plasmodium falciparum NF54 infected in human erythrocytes; assay type: functional
# [35] = system: Plasmodium falciparum; experiment: Antiplasmodial activity against Plasmodium falciparum 3D7 infected in human erythrocytes engrafted in NOD-SCID IL-2Rgamma null mouse assessed as reduction in peripheral blood parasitemia administered as single dose via oral gavage measured on […] by flow cytometry; assay type: functional, organism-based; method in brief: as §1
# [36] = Fraction unbound in dog plasma at 1000 ng/mL by LC-MS analysis; assay type: ADME, cell-free, Canis lupus familiaris
# [37] = Kinetic solubility of the compound in FeSSIF at pH 5 after 24 hrs by HPLC analysis; assay type: physicochemical; conditions: read-out: Kinetic_solubility
# [38] = Apparent permeability of the compound in human Caco2 cells at 20 uM after 4 hrs in presence of human plasma by LC-MS analysis; assay type: ADME, cell-based; conditions: Caco-2
# Method in brief: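 Caco-2 permeability measured with human plasma in both donor and acceptor compartments to reduce non-specific binding. Papp corrected for the unbound concentration under these conditions; efflux ratio also reported.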
# [39] = Volume of distribution at steady state in CD1 mouse at 0.2 mg/kg, iv measured for 14 days; assay type: ADME, organism-based; conditions: in vivo, read-out: Vdss; method in brief: as §3
# [40] = system: Plasmodium falciparum; experiment: Antiplasmodial activity against schizont stage of Plasmodium falciparum 3D7A infected in red blood cells assessed as reduction in parasite viability at 3 to 10 times EC50 after 48 hrs by [3H]-hypoxanthine incorporation assay relative to ring stage; assay type: functional
# [41] = Tmax in CD1 mouse at 0.5 mg/kg, po measured for 14 days; assay type: ADME, organism-based; conditions: in vivo; method in brief: as §2
# [42] = Ratio of EC50 for Plasmodium falciparum K1 infected in human erythrocytes to EC50 for Plasmodium falciparum NF54 infected in human erythrocytes; assay type: functional
# [43] = system: Plasmodium falciparum; experiment: Ratio of EC90 for Plasmodium falciparum NF54 infected in human erythrocytes to EC50 for Plasmodium falciparum NF54 infected in human erythrocytes; assay type: functional
# [44] = system: Plasmodium falciparum; experiment: Antiplasmodial activity against Plasmodium falciparum 3D7A infected in red blood cells assessed as log reduction in parasite viability at 10 times EC50 after 48 hrs by [3H]-hypoxanthine incorporation assay; assay type: functional
# Method in brief: (§4)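 In vitro parasite reduction ratio (PRR) assay on P. falciparum 3D7A-infected erythrocytes exposed to drug at 10× or 3× EC50. Viability of treated parasites was measured by limiting serial dilution followed by monitoring of re-growth. Killing was expressed as log-unit reduction in viable parasites after 48 h.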
# [45] = system: Plasmodium falciparum; experiment: Antiplasmodial activity against Plasmodium falciparum FCB infected in human erythrocytes after 72 hrs by [3H]-hypoxanthine incorporation assay; assay type: functional, organism-based
# [46] = Half life in dog at 0.5 mg/kg, po measured for 14 days; assay type: ADME, organism-based, Canis lupus familiaris; conditions: in vivo; method in brief: as §2
# [47] = system: Plasmodium falciparum; experiment: Antiplasmodial activity against Plasmodium falciparum 3D7 infected in human erythrocytes engrafted in NOD-SCID IL-2Rgamma null mouse assessed as reduction in blood parasitemia at 10 to 30 mg/kg, po administered as single dose via gavage measured on day 4 post treatment by flow cytometry; assay type: functional, organism-based
# Method in brief: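 Human-erythrocyte-engrafted SCID mice infected with P. falciparum 3D7 received one oral dose (1, 3, 10 or 30 mg·kg-1) on day 3 post-infection. Parasitemia was followed by flow cytometry, with a quantification limit of 0.01; vehicle controls n=3.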
# [48] = Intrinsic clearance in mouse microsomes assessed per mg protein; assay type: ADME, Microsome
# [49] = Protein binding in brain (unknown origin); assay type: ADME, tissue-based; conditions: read-out: PB
# [50] = Half life in CD1 mouse at 0.5 mg/kg, po measured for 14 days; assay type: ADME, organism-based; conditions: in vivo; method in brief: as §2
# [51] = Intrinsic clearance in human microsomes assessed per mg protein; assay type: ADME, Microsome
# [52] = Intrinsic clearance in dog microsomes assessed per mg protein; assay type: ADME, Canis lupus familiaris, Microsome
# [53] = Fraction unbound in rat plasma at 1000 ng/mL by LC-MS analysis; assay type: ADME, cell-free
# [54] = Intrinsic clearance in rat microsomes assessed per mg protein; assay type: ADME, Microsome
# [55] = Ratio of EC50 for Plasmodium falciparum D6 infected in human erythrocytes to EC50 for Plasmodium falciparum NF54 infected in human erythrocytes; assay type: functional
# [56] = system: Plasmodium falciparum; experiment: Antiplasmodial activity against Plasmodium falciparum 3D7A infected in red blood cells at 2 times EC90; assay type: functional, organism-based
# [57] = system: Plasmodium falciparum; experiment: Antiplasmodial activity against Plasmodium falciparum 3D7A infected in red blood cells assessed as log reduction in parasite viability at 3 times EC50 after 48 hrs by [3H]-hypoxanthine incorporation assay; assay type: functional; method in brief: as §4
# [58] = Ratio of EC50 for Plasmodium falciparum FCB infected in human erythrocytes to EC50 for Plasmodium falciparum NF54 infected in human erythrocytes; assay type: functional
# Chain of Voltage-gated inwardly rectifying potassium channel KCNH2 (Q12809 whole entry): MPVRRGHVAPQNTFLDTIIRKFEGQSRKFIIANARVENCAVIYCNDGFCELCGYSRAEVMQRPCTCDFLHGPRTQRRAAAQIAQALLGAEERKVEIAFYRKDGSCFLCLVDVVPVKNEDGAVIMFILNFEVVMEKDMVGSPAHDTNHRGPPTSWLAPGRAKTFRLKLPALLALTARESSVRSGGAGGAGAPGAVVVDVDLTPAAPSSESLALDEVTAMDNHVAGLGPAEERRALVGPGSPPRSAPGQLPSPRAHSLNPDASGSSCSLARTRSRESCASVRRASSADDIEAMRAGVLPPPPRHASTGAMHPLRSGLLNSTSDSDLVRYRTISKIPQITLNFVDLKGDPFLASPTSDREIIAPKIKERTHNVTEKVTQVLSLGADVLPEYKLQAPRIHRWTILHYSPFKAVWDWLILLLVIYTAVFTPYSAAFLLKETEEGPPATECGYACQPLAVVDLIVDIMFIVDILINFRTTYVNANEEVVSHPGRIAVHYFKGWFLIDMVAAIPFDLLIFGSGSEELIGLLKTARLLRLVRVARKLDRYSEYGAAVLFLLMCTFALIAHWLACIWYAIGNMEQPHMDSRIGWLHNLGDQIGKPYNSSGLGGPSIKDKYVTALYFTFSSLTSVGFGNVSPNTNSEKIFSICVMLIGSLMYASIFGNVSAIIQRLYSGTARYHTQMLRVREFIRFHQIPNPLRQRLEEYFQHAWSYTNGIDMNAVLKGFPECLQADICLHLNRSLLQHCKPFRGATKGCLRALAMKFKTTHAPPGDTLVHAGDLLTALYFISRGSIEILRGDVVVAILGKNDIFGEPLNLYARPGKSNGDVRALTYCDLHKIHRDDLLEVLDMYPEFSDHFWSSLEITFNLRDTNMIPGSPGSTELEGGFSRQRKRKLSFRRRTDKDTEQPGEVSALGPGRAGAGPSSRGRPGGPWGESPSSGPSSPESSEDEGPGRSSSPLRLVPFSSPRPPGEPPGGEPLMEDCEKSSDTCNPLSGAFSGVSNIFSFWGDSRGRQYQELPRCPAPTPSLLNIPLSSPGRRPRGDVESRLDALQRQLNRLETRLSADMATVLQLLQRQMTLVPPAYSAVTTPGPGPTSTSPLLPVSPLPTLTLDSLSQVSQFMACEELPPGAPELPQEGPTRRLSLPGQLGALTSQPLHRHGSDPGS
smiles,measurement,setting,value
CCN(CC)CCCC(C)Nc1ccnc2cc(Cl)ccc12 (stereo unspecified) [CHLOROQUINE],ED50,[1],2.8 mg/kg
C1CCCNCC1 [AZEPANE],pKa,[2],8.05
O[C@H]1CNCCC[C@@H]1n1c2ccc(C(F)(F)F)cc2c2cc(C(F)(F)F)ccc21,fraction unbound at 1000 ng/mL,[3],0.035
same,fEC50,[4],0.17 nM
same,EC50,"[4]; Plasmodium falciparum, NF54",2.4 nM
same,EC50,[5],0.7 nM
same,EC50,[6],0.4 nM
same,EC50,[7],1.3 nM
same,pKa,[2],8.05
same,Ratio EC50,[8],1.3
same,bioavailability,[9],97%
same,solubility kinetic at 24 h,[10],1.5 µg/mL
same,half-life,[11],160 h
same,solubility kinetic at 24 h,[12],10 µg/mL
same,EC50,[13],3 nM
same,microsomal CLint,[14],< 10 µL/min/mg
same,EC50,[15],2.1 nM
same,clearance,[16],2.6 mL/min/kg
same,logD at 1 h,[17],4.1
same,logP,[18],4.6
same,blood plasma ratio,[19],1.5
same,bioavailability,[20],72%
same,"efflux ratio at 4 h, 20 µM",[21],0.8
same,Ratio EC50,[22],1.2
same,bioavailability,[23],100%
same,Ratio EC50,[24],0.2
same,clearance,[25],2.98 mL/min/kg
same,Cmax,[26],1000 nM
same,EC50,[27],3.4 nM
same,blood plasma ratio,[28],1.6
same,IC50,[29],1180 nM
same,Ratio EC50,[30],0.9
same,ED90,[1],3.6 mg/kg
same,fraction unbound at 1000 ng/mL,[31],0.026
same,EC50,[32],3.2 nM
same,remaining at 5 h,[33],96%
same,Ratio EC50,[34],0.5
same,AUCED90,[35],2.2 µg.hr/ml/day
same,fraction unbound at 1000 ng/mL,[36],0.013
same,solubility kinetic at 24 h,[37],83.5 µg/mL
same,"Papp at 4 h, 20 µM",[38],120 ×10⁻⁶ cm/s
same,Vd,[39],10 L/kg
same,fold change (FC),[40],2
same,Tmax,[41],6 h
same,Ratio EC50,[42],0.3
same,fold change (FC),[43],2
same,FC,[44],4.8
same,EC50,[45],3 nM
same,half-life,[46],69 h
same,Activity,[47],Active
same,microsomal CLint,[48],< 10 µL/min/mg
same,fraction unbound,[49],< 0.001
same,half-life,[50],86 h
same,microsomal CLint,[51],< 10 µL/min/mg
same,microsomal CLint,[52],< 10 µL/min/mg
same,fraction unbound at 1000 ng/mL,[53],0.025
same,microsomal CLint,[54],< 10 µL/min/mg
same,Ratio EC50,[55],1.4
same,Activity,[56],Active
same,FC,[57],4.5
same,Ratio EC50,[58],1.3

# Source: ChEMBL document CHEMBL4138257, “Long-Lasting and Fast-Acting in Vivo Efficacious Antiplasmodial Azepanylcarbazole Amino Alcohol” (ACS Med Chem Lett, 2017)
